Data: ChEMBL document CHEMBL2163211, “Antiviral chromones from the stem of Cassia siamea” (J Nat Prod, 2012)
Converted amounts (≈) assume the structure as drawn.

How the values were obtained:
[1] = Therapeutic index, ratio of CC50 for human C8166 cells to EC50 for HIV1; type: cell-based; details: read-out: Ratio CC50/EC50
In short: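 Ratio of CC50 (MTT cytotoxicity in C8166 cells) to EC50, where EC50 comes from an assay of inhibition of HIV-1 cytopathic effects; azidothymidine served as the positive control.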

[2] = Cytotoxicity against human C8166 cells by MTT assay; type: cell-based
In short: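 C8166 cells assessed by MTT, with cytotoxicity expressed as CC50; azidothymidine served as the positive control.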

[3] = system: Human immunodeficiency virus 1; test: Antiviral activity against HIV1 infected in human C8166 cells assessed as inhibition of virus-induced cytopathic effect; type: functional, organism-based; details: Human immunodeficiency virus 1, C8166
In short: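 HIV-1 cytopathic-effect inhibition assay in C8166 cells gives EC50; cytotoxicity to C8166 cells measured in parallel by MTT to give CC50. Azidothymidine served as positive control.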

Tobacco mosaic virus [4] = test: Antiviral activity against Tobacco mosaic virus infected in right side leaf of Nicotiana glutinosa at 20 uM after 3 to 4 days by half-leaf method; type: functional
In short: (§1)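 Half-leaf assay on N. glutinosa (local lesion host, 5–6-leaf stage, insect-free greenhouse). Purified TMV diluted to 32 μg/mL in 0.01 M PBS, mixed with compound (DMSO stock diluted with water) for 30 min, then rubbed on the left half-leaf; the right half received virus plus equal DMSO as control. Local lesions counted 3 or 4 days later, three repetitions; inhibition = (C−T)/C×100; ningnanmycin positive control.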

Tobacco mosaic virus [5] = test: Antiviral activity against Tobacco mosaic virus infected in right side leaf of Nicotiana glutinosa at 80 uM after 3 to 4 days by half-leaf method; type: functional; in short: as §1
Tobacco mosaic virus [6] = test: Antiviral activity against Tobacco mosaic virus infected in leaf of Nicotiana glutinosa assessed as protection against viral infection at 20 uM treated 6 hrs before infection; type: functional
In short: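 Protection test: N. glutinosa leaves pretreated with 20 μM compound solution or DMSO solution for 6 h, then inoculated with purified TMV. Local lesions counted on the host leaves and inhibition rate computed from lesion numbers versus the DMSO control.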

Tobacco mosaic virus [7] = test: Antiviral activity against Tobacco mosaic virus infected in right side leaf of Nicotiana glutinosa after 3 to 4 days by half-leaf method; type: functional, organism-based; in short: as §1
Tobacco mosaic virus [8] = test: Antiviral activity against Tobacco mosaic virus infected in right side leaf of Nicotiana glutinosa at 5 uM after 3 to 4 days by half-leaf method; type: functional; in short: as §1
Tobacco mosaic virus [9] = test: Antiviral activity against Tobacco mosaic virus infected in right side leaf of Nicotiana glutinosa at 10 uM after 3 to 4 days by half-leaf method; type: functional; in short: as §1
Tobacco mosaic virus [10] = test: Antiviral activity against Tobacco mosaic virus infected in right side leaf of Nicotiana glutinosa at 40 uM after 3 to 4 days by half-leaf method; type: functional; in short: as §1
Tobacco mosaic virus [11] = test: Antiviral activity against Tobacco mosaic virus infected in right side leaf of Nicotiana glutinosa at 160 uM after 3 to 4 days by half-leaf method; type: functional; in short: as §1

Row | SMILES | selectivity ratio [1] | CC50 [2] [µg/mL] | EC50 [3] [µg/mL] | inhibition at 20 µM (Tobacco mosaic virus [4]) [%] | inhibition at 80 µM (Tobacco mosaic virus [5]) [%] | inhibition at 20 µM (Tobacco mosaic virus [6]) [%] | IC50 (Tobacco mosaic virus [7]) [µM] | inhibition at 5 µM (Tobacco mosaic virus [8]) [%] | inhibition at 10 µM (Tobacco mosaic virus [9]) [%] | inhibition at 40 µM (Tobacco mosaic virus [10]) [%] | inhibition at 160 µM (Tobacco mosaic virus [11]) [%]
1 | Cc1cc(=O)c2c(O)c(C)c(O)c(C)c2o1 | 10.5 | 57.5 (≈ 261 µM) | 5.46 (≈ 24.8 µM) | 8.6 |  |  |  |  |  |  | 
2 | CC1(C)Oc2cc3oc(CO)cc(=O)c3c(O)c2C[C@@H]1O[C@@H]1O[C@H](CO)[C@@H](O)[C@H](O)[C@H]1O | > 109 | > 200 |  |  |  |  |  |  |  |  | 
3 | COc1cc2oc(C)cc(=O)c2c(O)c1CC=C(C)C | 15.2 | 74.3 (≈ 271 µM) | 4.89 (≈ 17.8 µM) | 8.7 |  |  |  |  |  |  | 
4 | Cc1cc(=O)c2c(CC(C)O[C@@H]3O[C@H](CO)[C@@H](O)[C@H](O)[C@H]3O)cc(O)cc2o1 (some centres undefined) | 63.3 | 118 (≈ 299 µM) | 1.87 (≈ 4.72 µM) | 8.6 |  |  |  |  |  |  | 
5 | COc1cc2c(c3oc(C)cc(=O)c13)C=CC(C)(C)O2 | 8.3 | 37.3 (≈ 137 µM) | 4.49 (≈ 16.5 µM) | 9.2 |  |  |  |  |  |  | 
6 | CC(=O)Cc1cc(O)cc2oc(C)cc(=O)c12 | 13.5 | 88.7 (≈ 382 µM) | 6.58 (≈ 28.3 µM) | 6.7 |  |  |  |  |  |  | 
7 | CC(=O)[C@@H]1c2cc(O)cc(O)c2C(=O)C[C@]1(C)O | 28 | 88.3 (≈ 353 µM) | 3.16 (≈ 12.6 µM) | 6.4 |  |  |  |  |  |  | 
8 | CC1=CC2(O)OC(C)=Cc3cc(O)cc(c32)O1 (centres undefined) [BARAKOL] | 17.1 | 73.4 (≈ 316 µM) | 4.28 (≈ 18.4 µM) | 9 |  |  |  |  |  |  | 
9 | CNCC(=O)N[C@@H](CO)C(=O)N[C@H]1[C@H](O)[C@@H](O)[C@H](n2ccc(N)nc2=O)O[C@@H]1C(N)=O [NINGNANMYCIN] |  |  |  | 30.2 | 61.3 | 27.4 | 49.9 | 11.8 | 22.6 | 48.3 | 82.7
10 | COc1cc2c(c3oc(C(=O)O)cc(=O)c13)C=CC(C)(C)O2 [PERFORATIC ACID] | 2.3 | 26.5 (≈ 87.7 µM) | 11.5 (≈ 38.2 µM) | 13.6 | 36.8 | 10.2 | 127 | 5.62 | 9.27 | 25.4 | 54.7
11 | CC(=O)Cc1cc(O)cc2oc(C(=O)CCO)cc(=O)c12 [SIAMCHROMONES A] | 26 | 127 (≈ 436 µM) | 4.87 (≈ 16.8 µM) | 15.2 | 47.2 | 18.4 | 86.4 | 6.21 | 11.4 | 30.3 | 62.4
12 | COc1cc(CC(C)=O)c2c(=O)cc(C(=O)CCO)oc2c1 [SIAMCHROMONES B] | 16.3 | 85.2 (≈ 280 µM) | 5.22 (≈ 17.2 µM) | 9.8 |  |  |  |  |  |  | 
13 | COc1cc(CC(C)=O)c2c(=O)cc(CCCO)oc2c1 [SIAMCHROMONES C] | 6.87 | 43.6 (≈ 150 µM) | 6.34 (≈ 21.8 µM) | 8.6 |  |  |  |  |  |  | 
14 | COc1cc(CC(C)=O)c2c(=O)cc(CCCOC(C)=O)oc2c1 [SIAMCHROMONES D] | > 107 | > 200 | 1.87 (≈ 5.63 µM) | 7.5 |  |  |  |  |  |  | 
15 | C/C=C/c1cc(=O)c2c(CC(C)=O)cc(O)cc2o1 [SIAMCHROMONES E] | 9.37 | 26.7 (≈ 103 µM) | 2.85 (≈ 11 µM) | 9.2 |  |  |  |  |  |  | 
16 | CC1(C)C=Cc2c(cc(O)c3c(=O)cc(CCCO)oc23)O1 [SIAMCHROMONES F] | 68 | 196 (≈ 650 µM) | 2.89 (≈ 9.56 µM) | 35.3 | 89.2 | 42.7 | 31.2 | 13.5 | 26.7 | 61.4 | 96.8
17 | COc1cc2c(c3oc(CCCO)cc(=O)c13)C=CC(C)(C)O2 [SIAMCHROMONES G] | > 23.6 | > 200 | 8.46 (≈ 26.7 µM) | 5.7 |  |  |  |  |  |  | 
18 | Cc1cc(=O)c2c(O)c(C)c(O[C@@H]3O[C@H](CO)[C@@H](O)[C@H](O)[C@H]3O)c(C)c2o1 [UNCINOSIDE A] | 5.89 | 22.8 (≈ 59.6 µM) | 3.87 (≈ 10.1 µM) | 7.9 |  |  |  |  |  |  | 
19 | CC(C)c1cc(=O)c2c(O)cc(O[C@@H]3O[C@H](CO)[C@@H](O)[C@H](O)[C@H]3O)cc2o1 [URACHROMONE A] | 31 | 69.5 (≈ 182 µM) | 2.24 (≈ 5.86 µM) | 11.5 | 30.7 | 13.7 | 156 | 4.76 | 8.11 | 22.4 | 50.9
20 | Cc1cn([C@H]2C[C@H](N=[N+]=[N-])[C@@H](CO)O2)c(=O)[nH]c1=O [ZIDOVUDINE] | > 5880 | > 200 | 0.034 (≈ 0.127 µM) |  |  |  |  |  |  |  | 
